Data set [1] concerns Blood. The experiment in a line: Inhibition of LPS-induced TNFalpha production in human whole blood. The format is functional, tissue-based. In short, it runs like this:
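Fresh heparinized human whole blood was preincubated 30 min at 37 °C with serially diluted compound in type AB serum. It was then stimulated with E. coli LPS 0111:B4 (50 ng/mL final) for 5 h at 37 °C. Plasma TNFα was measured by ELISA, DELFIA or electrochemiluminescence against an on-plate standard curve. EC50 came from cross-plate duplicate 11-point curves fitted to a 4-parameter logistic, as the geometric mean over ≥3 donors.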

In data set [2] the test system is Mus musculus. In words: Inhibition of LPS-induced TNFalpha production in BALB/c mouse at 10 mg/kg, po. The format is functional. In short, it runs like this:
(§1)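 Female Balb/c mice (~20 g) were gavaged with compound in cremophor about 30 min before i.v. LPS (E. coli 0111:B4, 1.0 µg/mouse) plus D-gal (50 mg/kg) in pyrogen-free saline. After 1 h, blood was taken by cardiac puncture under anaesthesia. Serum TNFα was measured by ELISA in duplicate, and compound level by HPLC.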

The nature of data set [3]: Bioavailability in Sprague-Dawley rat at 10 mg/kg, po. The format is ADME, organism-based. The settings on record: in vivo. The essentials: (§2)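 Male Sprague-Dawley rats, fasted overnight with food returned about 4 h post-dose, three per group. One group got 1 mg/kg as a ~15 s i.v. push via femoral vein catheter at 1 mL/kg. The other got 10 mg/kg by oral gavage at 10 mL/kg. Plasma was analysed by noncompartmental pharmacokinetic methods.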

The nature of data set [4]: Clearance in Sprague-Dawley rat at 1 mg/kg, iv. The format is ADME, organism-based. Also on record: dose 1 mg/kg, route intravenous. The settings on record: in vivo. The essentials: as §2
Data set [5] is described as follows: Cmax in Sprague-Dawley rat at 10 mg/kg, po. The format is ADME, organism-based. The settings on record: in vivo. More on the design: dose 10 mg/kg, route oral. In short, it runs like this:
as §2

Data set [6] deals with Tyrosine-protein kinase Lyn (Homo sapiens, UniProt P07948). In words: Inhibition of Lyn.
Data set [7] relates to Mus musculus. The experiment in a line: Inhibition of LPS-induced TNFalpha production in BALB/c mouse at 3 mg/kg, po. The data set is classed as functional. The essentials: as §1
The target of data set [8] is Mitogen-activated protein kinase 9 (Homo sapiens, UniProt P45984). The experiment in a line: Inhibition of JNK2.

Where only a bound is given, the exact number is not on record here.

Usually IC50 stands for the point on the concentration scale where inhibition reaches its midpoint. The term inhibition in vivo denotes how much of the control response was suppressed. Read a high inhibition in vivo as strong suppression. The term bioavailability denotes the share of a dose that reaches the circulation, judged against a reference dose that is usually intravenous. Higher therefore signals good availability. For orientation: clearance means a measure of how efficiently the substance is removed, as volume per time. Read a low clearance as a low capacity for elimination. Broadly, the Cmax is the maximum level reached in the sampled fluid or tissue.

Sequence of Mitogen-activated protein kinase 9 (P45984 whole entry): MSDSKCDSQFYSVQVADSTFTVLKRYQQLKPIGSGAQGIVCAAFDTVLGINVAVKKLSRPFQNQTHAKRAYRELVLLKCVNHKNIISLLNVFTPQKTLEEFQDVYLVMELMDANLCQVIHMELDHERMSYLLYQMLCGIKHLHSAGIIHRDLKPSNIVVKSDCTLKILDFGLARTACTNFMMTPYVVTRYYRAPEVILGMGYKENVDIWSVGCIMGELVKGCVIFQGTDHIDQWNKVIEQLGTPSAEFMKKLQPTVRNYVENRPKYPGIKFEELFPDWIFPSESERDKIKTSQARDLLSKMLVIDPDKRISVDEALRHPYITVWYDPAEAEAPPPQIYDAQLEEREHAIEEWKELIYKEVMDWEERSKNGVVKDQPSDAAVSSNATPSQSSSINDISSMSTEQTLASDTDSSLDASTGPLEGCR
Sequence of Tyrosine-protein kinase Lyn (P07948 whole entry): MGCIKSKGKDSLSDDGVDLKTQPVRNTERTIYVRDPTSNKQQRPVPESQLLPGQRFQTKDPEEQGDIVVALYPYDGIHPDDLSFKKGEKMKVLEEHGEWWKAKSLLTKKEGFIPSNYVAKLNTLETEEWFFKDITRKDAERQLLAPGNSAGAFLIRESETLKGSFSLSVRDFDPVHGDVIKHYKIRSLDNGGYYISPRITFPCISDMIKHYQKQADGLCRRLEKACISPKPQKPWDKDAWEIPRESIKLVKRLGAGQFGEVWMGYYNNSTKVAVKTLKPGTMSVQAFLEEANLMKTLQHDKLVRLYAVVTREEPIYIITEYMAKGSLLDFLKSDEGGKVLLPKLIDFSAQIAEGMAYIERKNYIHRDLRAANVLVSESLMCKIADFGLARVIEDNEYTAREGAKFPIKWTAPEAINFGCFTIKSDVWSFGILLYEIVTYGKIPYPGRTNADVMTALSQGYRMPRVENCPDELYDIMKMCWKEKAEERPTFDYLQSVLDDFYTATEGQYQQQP

Take `COc1c(NC(=O)c2cc3ccccc3s2)cc(C(C)(C)C)cc1NS(C)(=O)=O`: the IC50 in data set [1] is > 10000 nM.

In the case of `COc1c(NC(=O)c2cc3ccccc3[nH]2)cc(C(C)(C)C)cc1NS(C)(=O)=O`, the IC50 in data set [1] was > 10000 nM.

In the case of `COc1c(NC(=O)c2cc3c(NC(=O)c4cccnc4)cccc3s2)cc(C(C)(C)C)cc1NS(C)(=O)=O`, in data set [1], the IC50 was > 10000 nM.

In data set [2], `COc1c(NC(=O)c2cc3cccc(NC(=O)c4cccnc4)c3s2)cc(C(C)(C)C)cc1NS(C)(=O)=O` yielded an inhibition in vivo at 10 mg/kg of 60%. The molecule also came in with a bioavailability in data set [3] of 57%. Besides, the clearance in data set [4] turned out to be 19 mL/min/kg. The molecule also showed a Cmax in data set [5] of 5200 ng/mL. Besides, the IC50 in data set [1] stood at 1100 nM.

`COc1c(NC(=O)c2cc3cccc(NC(=O)c4cccnc4)c3n2C)cc(C(C)(C)C)cc1NS(C)(=O)=O`: the inhibition in vivo at 10 mg/kg in data set [2] was 60%. The same molecule displayed a bioavailability in data set [3] of 90%. For the same molecule, the clearance in data set [4] came to 3 mL/min/kg. In data set [5], this molecule yielded a maximum concentration (Cmax) of 9000 ng/mL. Further, in data set [1], the IC50 turned out to be 3600 nM.

The molecule `CNc1ccc(C(=O)Nc2cccc3cc(C(=O)Nc4cc(C(C)(C)C)cc(NS(C)(=O)=O)c4OC)sc23)cn1` displayed an IC50 in data set [1] of 1100 nM.

In data set [1], `CNc1ccc(C(=O)Nc2cccc3cc(C(=O)Nc4cc(C(C)(C)C)cc(NS(C)(=O)=O)c4OC)n(C)c23)cn1` registered an IC50 of 500 nM.

Regarding `COc1c(NC(=O)c2cc3cccc(NC(=O)c4ccc(NCCN(C)C)nc4)c3s2)cc(C(C)(C)C)cc1NS(C)(=O)=O`, half-maximal inhibition in data set [1] (IC50) required 650 nM.

For `COc1c(NC(=O)c2cc3cccc(NC(=O)c4ccc(NCCN5CCOCC5)nc4)c3n2C)cc(C(C)(C)C)cc1NS(C)(=O)=O`, half-maximal inhibition in data set [1] (IC50) required 250 nM.

As to `COc1c(NC(=O)c2cc3cccc(NC(=O)c4ccc(NC5CC5)nc4)c3s2)cc(C(C)(C)C)cc1NS(C)(=O)=O`, the half-maximal inhibitory concentration (IC50) in data set [6] came out at 230 nM; in data set [1], 180 nM; in data set [8] it was 16 nM. The molecule also yielded an inhibition in vivo at 10 mg/kg in data set [2] of 98%. For the same molecule, the bioavailability in data set [3] came to 51%. For the same molecule, in data set [7], the inhibition in vivo at 3 mg/kg was 80%. Besides, the clearance in data set [4] came to 4 mL/min/kg. This molecule yielded a Cmax in data set [5] of 2400 ng/mL.

The molecule `COc1c(NC(=O)c2cc3cccc(NC(=O)c4ccc(NCC5CC5)nc4)c3s2)cc(C(C)(C)C)cc1NS(C)(=O)=O` came in with an IC50 in data set [1] of 670 nM.

`COc1c(NC(=O)Nc2ccc(OCCN3CCOCC3)c3ccccc23)cc(C(C)(C)C)cc1NS(C)(=O)=O`: half-maximal inhibition in data set [1] (IC50) was put at 1060 nM.

Consider `COc1c(NC(=O)Nc2cccc3ccccc23)cc(C(C)(C)C)cc1NS(C)(=O)=O`, for which the IC50 in data set [1] is > 10000 nM.

Regarding `COc1c(NC(=O)c2cc3cccc(NC(=O)c4ccc(N(C)C)nc4)c3s2)cc(C(C)(C)C)cc1NS(C)(=O)=O`, inhibition in data set [1] was half-maximal at 2200 nM (IC50).

With `COc1c(NC(=O)c2cc3ccccc3n2C)cc(C(C)(C)C)cc1NS(C)(=O)=O`, the IC50 in data set [1] is > 10000 nM.

On to `COc1c(NC(=O)c2cc3cccc(NC(=O)c4ccc(N)nc4)c3s2)cc(C(C)(C)C)cc1NS(C)(=O)=O`, for which, in data set [1], the IC50 came out at 430 nM.

Take `COc1c(NC(=O)c2cc3ccccc3o2)cc(C(C)(C)C)cc1NS(C)(=O)=O`: the IC50 in data set [1] was > 10000 nM.

Turning to `COc1c(NC(=O)c2cc3cccc(NC(=O)c4ccc(NCCN(C)C)nc4)c3n2C)cc(C(C)(C)C)cc1NS(C)(=O)=O`, 700 nM corresponded to half-maximal inhibition in data set [1] (IC50).

Turning to `COc1c(NC(=O)c2cc3cccc(NC(=O)c4ccc(NC5CC5)nc4)c3n2C)cc(C(C)(C)C)cc1NS(C)(=O)=O`, in data set [2], the inhibition in vivo at 10 mg/kg was determined as 75%. The bioavailability in data set [3] stood at 51%. The inhibition in vivo at 3 mg/kg in data set [7] was found to be 60%. The clearance in data set [4] was 5 mL/min/kg. The molecule also yielded a Cmax in data set [5] of 14000 ng/mL. For the same molecule, it took 140 nM to reach half-maximal inhibition in data set [1] (IC50).

The molecule `COc1c(NC(=O)c2cc3cccc(NC(=O)c4ccc(NCC5CC5)nc4)c3n2C)cc(C(C)(C)C)cc1NS(C)(=O)=O` gave an IC50 in data set [1] of 150 nM.

For the molecule `COCCNc1ccc(C(=O)Nc2cccc3cc(C(=O)Nc4cc(C(C)(C)C)cc(NS(C)(=O)=O)c4OC)sc23)cn1`, half-maximal inhibition in data set [1] (IC50) required 130 nM.

For `COCCNc1ccc(C(=O)Nc2cccc3cc(C(=O)Nc4cc(C(C)(C)C)cc(NS(C)(=O)=O)c4OC)n(C)c23)cn1`, the half-maximal inhibitory concentration (IC50) in data set [1] amounted to 160 nM.

For `COc1c(NC(=O)c2cc3cccc(NC(=O)c4ccc(NCCN5CCOCC5)nc4)c3s2)cc(C(C)(C)C)cc1NS(C)(=O)=O`, in data set [1], the IC50 stood at 550 nM.

As for `Cc1ccc(-n2nc(C(C)(C)C)cc2NC(=O)Nc2ccc(OCCN3CCOCC3)c3ccccc23)cc1` [DORAMAPIMOD], in data set [2], the inhibition in vivo at 10 mg/kg was 60%. In data set [3], this molecule gave a bioavailability of 76%. The same molecule came in with a clearance in data set [4] of 1.7 mL/min/kg. This molecule came in with a Cmax in data set [5] of 10900 ng/mL.

Source of the values: ChEMBL document CHEMBL1148722, “Discovery and optimization of p38 inhibitors via computer-assisted drug design” (J Med Chem, 2007).
